Results on 17 compounds are retold here after publication PMC12125705 (Journal of medicinal chemistry, 2017).

In brackets after ≈: the same amount, converted by molar mass.

The nature of data set [1]: Cytotoxicity. It is filed as cell-based, human. The note with it: human, DU-145 prostate cancer cells. The essentials: (§1)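 Cells grown per ATCC protocols, trypsin-EDTA harvested, trypan-blue counted, seeded at […] cells/well, and allowed to recover 24 h (37 °C, 5% CO2). They were then treated in triplicate at final 20, 10, 5, 2.5, 1.25, 0.625 and 0.0625 μM for 48 h. Fixed with cold TCA (16% final, 4 °C, 1 h), stained 15 min with SRB in 1% acetic acid, dye dissolved in 10 mM Tris base, A560 read. IC50 derived from absorbance; study done in duplicate.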

In data set [2] the test system is Gram-positive bacterial strains. The data set can be described thus: MIC by microbroth dilution, summary over strains in text. It is filed as cell-based. The note with it: Shigella flexneri, read-out: MIC values against most Gram-positive strains. (In general: Dilution methods test growth across graded concentrations, often in twofold steps.)
Data set [3] concerns the target RNA topoisomerase activity of E. coli topoisomerase I (EcoTop1) (Escherichia coli, UniProt P06612). Description: RNA topoisomerase inhibition assay. It is filed as biochemical. The settings on record: 10 nM EcoTop1; for effect on the RNA topoisomerase activity of EcoTop1: even at 80 μM concentrations; for inhibitory effect on the RNA topoisomerase activity of EcoTop1: at concentrations up to 50 μM; for concentration at which RNA topoisomerase activity is inhibited: concentration-dependent, 2.5–40 μM tested.

The target of data set [4] is E. coli DNA topoisomerase I (Escherichia coli, UniProt P06612). It is filed as biochemical. The settings on record: at 50 μM.
The test system of another data set is A. baumanni 19606. The data set can be described thus: MIC by microbroth dilution. The note with it: Acinetobacter, 19606, 24 h, read-out: MIC A. baumanni 19606. It is filed as cell-based, Acinetobacter baumanni. The procedure, abridged: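 CLSI microbroth dilution in Mueller-Hinton broth. Strains were grown at 37 °C with shaking to log phase, pelleted, and resuspended in 0.85% saline to OD625 0.1. Final inoculum 5 × 10^5 CFU/mL in 96-well plates, tested in triplicate, incubated 24 h at 37 °C. Growth was read as OD at 625 nm.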

Data set [5] has as its system human prostate cancer cell line DU-145. The data set can be described thus: Cytotoxicity. Type of data set: cell-based. The settings on record: 48 h treatment, SRB. The procedure, abridged:
as §1

Another data set relates to E. faecalis 29212. The settings on record: compounds 1–4 reproduced; ref [35]; cited from earlier work.
A further data set concerns S. aureus 33591. The settings on record: compounds 1–4 reproduced; ref [35]; cited from earlier work.
For the next data set, the system named is S. aureus 29213. The note with it: compounds 1–4 reproduced; ref [35]; cited from earlier work.
Another data set relates to E. coli K12. The settings on record: compounds 1–4 reproduced; ref [35]; cited from earlier work.
The target in data set [6] is T1, human DNA topoisomerase I (Homo sapiens, UniProt P11387).
T1 sequence (P11387 1-765): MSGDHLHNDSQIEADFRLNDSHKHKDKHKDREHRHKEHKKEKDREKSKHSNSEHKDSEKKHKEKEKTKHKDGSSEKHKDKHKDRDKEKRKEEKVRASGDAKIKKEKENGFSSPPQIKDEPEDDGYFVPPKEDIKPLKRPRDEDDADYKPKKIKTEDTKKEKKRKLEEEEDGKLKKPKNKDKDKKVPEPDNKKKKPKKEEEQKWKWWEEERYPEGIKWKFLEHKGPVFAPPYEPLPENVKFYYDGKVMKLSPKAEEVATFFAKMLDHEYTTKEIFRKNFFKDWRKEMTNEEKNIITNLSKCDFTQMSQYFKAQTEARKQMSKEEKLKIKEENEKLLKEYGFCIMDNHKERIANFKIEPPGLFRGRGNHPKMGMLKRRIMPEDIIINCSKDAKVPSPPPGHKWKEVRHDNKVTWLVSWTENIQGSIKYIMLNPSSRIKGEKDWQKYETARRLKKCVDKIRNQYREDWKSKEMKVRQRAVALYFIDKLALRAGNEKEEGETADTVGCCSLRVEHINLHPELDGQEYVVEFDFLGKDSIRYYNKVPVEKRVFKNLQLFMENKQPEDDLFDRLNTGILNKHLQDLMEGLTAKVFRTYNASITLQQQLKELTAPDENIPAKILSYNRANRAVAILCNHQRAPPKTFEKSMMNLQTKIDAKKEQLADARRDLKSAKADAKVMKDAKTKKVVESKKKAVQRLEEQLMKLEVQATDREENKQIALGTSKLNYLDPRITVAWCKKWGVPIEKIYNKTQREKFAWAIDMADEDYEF
The settings on record: read-out: IC50 hTopoI, values reproduced, ref [35]; cited from earlier work.

Data set [7] is described as follows: Cytotoxicity. Type of data set: cell-based. The settings on record: human, PCS 201-010 normal dermal fibroblast cells. The procedure, abridged:
as §1

Another data set deals with E. coli 25922. The settings on record: compounds 1–4 reproduced; ref [35]; cited from earlier work.

Sequence of RNA topoisomerase activity of E. coli topoisomerase I (EcoTop1) (P06612 whole entry): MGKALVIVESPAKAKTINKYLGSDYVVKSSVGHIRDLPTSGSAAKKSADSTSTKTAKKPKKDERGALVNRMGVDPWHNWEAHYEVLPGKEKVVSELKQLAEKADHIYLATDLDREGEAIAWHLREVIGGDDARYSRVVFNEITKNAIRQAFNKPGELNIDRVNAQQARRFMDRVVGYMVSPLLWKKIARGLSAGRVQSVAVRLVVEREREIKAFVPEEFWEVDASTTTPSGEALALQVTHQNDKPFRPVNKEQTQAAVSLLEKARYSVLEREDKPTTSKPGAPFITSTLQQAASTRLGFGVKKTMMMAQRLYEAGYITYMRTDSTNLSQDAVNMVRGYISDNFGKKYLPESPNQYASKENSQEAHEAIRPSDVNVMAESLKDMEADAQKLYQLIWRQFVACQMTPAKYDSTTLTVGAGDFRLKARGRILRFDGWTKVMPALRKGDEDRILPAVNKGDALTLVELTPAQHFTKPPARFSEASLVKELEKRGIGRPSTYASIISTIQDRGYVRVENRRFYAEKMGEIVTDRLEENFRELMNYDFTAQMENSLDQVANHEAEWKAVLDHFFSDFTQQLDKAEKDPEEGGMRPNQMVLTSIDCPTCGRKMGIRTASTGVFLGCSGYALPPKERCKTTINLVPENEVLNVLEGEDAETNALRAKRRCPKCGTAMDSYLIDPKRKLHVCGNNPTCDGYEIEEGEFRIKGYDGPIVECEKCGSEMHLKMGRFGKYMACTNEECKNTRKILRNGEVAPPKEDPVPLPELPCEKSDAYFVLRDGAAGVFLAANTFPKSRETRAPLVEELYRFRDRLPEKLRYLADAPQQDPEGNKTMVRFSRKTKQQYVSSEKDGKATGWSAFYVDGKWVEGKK
Sequence of E. coli DNA topoisomerase I (P06612 whole entry): as above

On to `CN1CCN(c2ccc3nc(-c4ccc5nc(-c6ccc(O)cc6)[nH]c5c4)[nH]c3c2)CC1.Cl.Cl.Cl` [Hoechst 33258, reference compound], for which, in the data set “Cytotoxicity [1]”, the IC50 at 48 h is > 10 µM. Further, in data set [2], the MIC is 0.3 to 4 µg/mL.

Take `CCOc1ccc(-c2nc3cc(-c4nc5cc(N6CCN(C)CC6)ccc5[nH]4)ccc3[nH]2)cc1` [Hoechst 33342, reference compound]: in data set [3], the “effect on the RNA topoisomerase activity of EcoTop1” value is “do not have any effect”. In data set [2], the MIC was in the range of 0.3 to 4 µg/mL (≈ 0.663 to 8.84 µM).

As for `C#CCOCCOCCOCCOCCOCCOCCOc1ccc(-c2nc3ccc(-c4nc5ccc(N6CCN(C)CC6)cc5[nH]4)cc3[nH]2)cc1` [Compound 9, 2′-(4-(3,6,9,12,15,18-Hexaoxahenicos-20-ynyloxy)phenyl)-6-(4-methylpiperazin-1-yl)-1H,3′H-2,5′-bibenzo[d]imidazole], in “Cytotoxicity [1]”, the 50% inhibitory concentration (IC50) at 48 h was > 10 µM. In addition, the “inhibitory effect on the RNA topoisomerase activity of EcoTop1” value (from here on “inhibitory effect”) in [3] is on record as “no discernible inhibitory effect”. For the same compound, in [4], the “inhibition of the activity of E. coli DNA topoisomerase I” value is on record as “did not significantly inhibit”. In addition, the MIC in the data set with A. baumanni 19606 was > 32 µg/mL.

With `C#CCOc1ccc(-c2nc3ccc(-c4nc5ccc(N6CCN(C)CC6)cc5[nH]4)cc3[nH]2)cc1` [Compound 1], the “cytotoxicity to DU-145 compared with Hoechst 33258” value in [5] is given as “more cytotoxic”. Also, the “inhibitory effect” value in data set [3] was “no discernible inhibitory effect”. Moreover, the “MIC E. faecalis 29212” value with E. faecalis 29212 is 16 to 32 µg/mL. Further, the “MIC S. aureus 33591” value in the data set on S. aureus 33591 was 2 to 4 µg/mL. For the same compound, the MIC in [2] is 0.3 to 4 µg/mL (≈ 0.649 to 8.65 µM). Further, the “MIC S. aureus 29213” value with S. aureus 29213 is 2 to 4 µg/mL.

Regarding `C#CCOCCCCCCOc1ccc(-c2nc3ccc(-c4nc5ccc(N6CCN(C)CC6)cc5[nH]4)cc3[nH]2)cc1` [Compound 5, 6-(4-Methylpiperazin-1-yl)-2′-(4-(6-(prop-2-ynyloxy)-hexyloxy)phenyl)-1H,3′H-2,5′-bibenzo[d]imidazole], the “cytotoxicity to DU-145 compared with Hoechst 33258” value in [5] was “more cytotoxic”. Besides, the “inhibitory effect” value in data set [3] is listed as “no discernible inhibitory effect”. The MIC in the data set with A. baumanni 19606 was > 32 µg/mL.

As for `C#CCOCCCCCCCCCCOc1ccc(-c2nc3ccc(-c4nc5ccc(N6CCN(C)CC6)cc5[nH]4)cc3[nH]2)cc1` [Compound 7, 6-(4-Methylpiperazin-1-yl)-2′-(4-(10-(prop-2-ynyloxy)decyloxy)phenyl)-1H,3′H-2,5′-bibenzo[d]imidazole], the 50% inhibitory concentration (IC50) at 48 h in the data set “Cytotoxicity [1]” was > 10 µM. The “concentration at which RNA topoisomerase activity is inhibited” value in data set [3] is reported as “about 10 μM”. Also, the MIC in the data set on A. baumanni 19606 is > 32 µg/mL.

On to `C#Cc1ccc(-c2cn(CCOc3ccc(-c4nc5ccc(N6CCN(C)CC6)cc5[nH]4)cc3)nn2)cc1` [Compound 21, 2-(4-(2-(4-(4-Ethynylphenyl)-1H-1,2,3-triazol-1-yl)ethoxy)-phenyl)-6-(4-methylpiperazin-1-yl)-1H-benzo[d]imidazole], for which the MIC in the data set on A. baumanni 19606 is > 32 µg/mL.

Turning to `C#CCOCCCCCCCCOc1ccc(-c2nc3ccc(-c4nc5ccc(N6CCN(C)CC6)cc5[nH]4)cc3[nH]2)cc1` [Compound 6, 6-(4-Methylpiperazin-1-yl)-2′-(4-(8-(prop-2-ynyloxy)octyloxy)phenyl)-1H,3′H-2,5′-bibenzo[d]imidazole], the “cytotoxicity to DU-145 compared with Hoechst 33258” value in data set [5] is “more cytotoxic”. The “concentration at which RNA topoisomerase activity is inhibited” value in data set [3] is on record as “about 10 μM”.

Turning to `C#CCCCCCCCCCOc1ccc(-c2nc3ccc(-c4nc5ccc(N6CCN(C)CC6)cc5[nH]4)cc3[nH]2)cc1` [Compound 3], the concentration for half-maximal inhibition (IC50) at 48 h in the data set “Cytotoxicity [1]” was > 10 µM. Also, the “concentration at which RNA topoisomerase activity is inhibited” value in data set [3] is recorded as “about 10 μM”. Also, the “MIC E. faecalis 29212” value in the data set on E. faecalis 29212 is 16 to 32 µg/mL. The “MIC E. coli K12” value in the data set on E. coli K12 was 8 to 16 µg/mL. For the same compound, the concentration for half-maximal inhibition (IC50) in [6] was > 50 µM.

With `C#CCOCCCCCCCCCCCCOc1ccc(-c2nc3ccc(-c4nc5ccc(N6CCN(C)CC6)cc5[nH]4)cc3[nH]2)cc1` [Compound 8, 6-(4-Methylpiperazin-1-yl)-2′-(4-(12-(prop-2-ynyloxy)dodecyloxy)phenyl)-1H,3′H-2,5′-bibenzo[d]imidazole], the IC50 at 48 h in “Cytotoxicity [1]” and in the data set “Cytotoxicity [7]” was > 10 µM each time. In addition, in data set [3], the “concentration at which RNA topoisomerase activity is inhibited” value was “about 10 μM”.

For the compound `C#CCOCCCCOc1ccc(-c2nc3ccc(-c4nc5ccc(N6CCN(C)CC6)cc5[nH]4)cc3[nH]2)cc1` [Compound 4], the “cytotoxicity to DU-145 compared with Hoechst 33258” value in [5] is “more cytotoxic”. Besides, the “inhibitory effect” value in data set [3] is recorded as “no discernible inhibitory effect”. For the same compound, the “MIC E. coli K12” value with E. coli K12 was 8 to 16 µg/mL. In addition, the “MIC S. aureus 33591” value with S. aureus 33591 is 2 to 4 µg/mL. For the same compound, the MIC in data set [2] lay in the range of 0.3 to 4 µg/mL (≈ 0.561 to 7.48 µM). For the same compound, the “MIC E. coli 25922” value in the data set with E. coli 25922 was 8 to 16 µg/mL. For the same compound, the IC50 in data set [6] is > 50 µM. In the data set with S. aureus 29213, the “MIC S. aureus 29213” value is 2 to 4 µg/mL.

Regarding `CCOc1ccc2nc3cc(N)ccc3c(N)c2c1` [ethacridine, reference compound], the “effect on the RNA topoisomerase activity of EcoTop1” value in data set [3] is given as “do not have any effect”.

Take `CN1CCN(c2ccc3nc(-c4ccc(OCc5cn(CCCCN=[N+]=[N-])nn5)cc4)[nH]c3c2)CC1` [Compound 20]: the “inhibitory effect” value in [3] is on record as “no discernible inhibitory effect”.

As for `CN1CCN(c2ccc3nc(-c4ccc(OCCCNC(=O)OC(C)(C)C)cc4)[nH]c3c2)CC1` [Compound 15, tert-Butyl 3-(4-(6-(4-Methylpiperazin-1-yl)-1H-benzo[d]imidazol-2-yl)phenoxy)propylcarbamate], in the data set with A. baumanni 19606, the MIC is > 32 µg/mL.

On to `CN1CCN(c2ccc3nc(-c4ccc(OCc5cn(CCN=[N+]=[N-])nn5)cc4)[nH]c3c2)CC1` [Compound 19, 2-(4-((1-(2-Azidoethyl)-1H-1,2,3-triazol-4-yl)methoxy)-phenyl)-6-(4-methylpiperazin-1-yl)-1H-benzo[d]imidazole], for which the MIC in the data set on A. baumanni 19606 is > 32 µg/mL.

For `Oc1ccc(-c2nc3ccccc3[nH]2)cc1` [Compound 13, 4-(1H-Benzo[d]imidazol-2-yl)phenol], the MIC with A. baumanni 19606 lay within 16 to 32 µg/mL (≈ 76.1 to 152 µM).

As to `C#CCCCCOc1ccc(-c2nc3ccc(-c4nc5ccc(N6CCN(C)CC6)cc5[nH]4)cc3[nH]2)cc1` [Compound 2], the “cytotoxicity to DU-145 compared with Hoechst 33258” value in data set [5] is on record as “more cytotoxic”. Moreover, the “inhibitory effect” value in [3] is listed as “no discernible inhibitory effect”. In the data set on E. coli K12, the “MIC E. coli K12” value is 8 to 16 µg/mL. The “MIC S. aureus 33591” value with S. aureus 33591 is 2 to 4 µg/mL. Further, the MIC in [2] fell in the range of 0.3 to 4 µg/mL (≈ 0.594 to 7.93 µM). Further, the “MIC E. coli 25922” value in the data set on E. coli 25922 was 8 to 16 µg/mL. In data set [6], the IC50 was > 50 µM. The “MIC S. aureus 29213” value in the data set on S. aureus 29213 is 2 to 4 µg/mL.

Broadly, the IC50 is the midpoint of a concentration-inhibition curve. As usually defined, the MIC is the lowest concentration that inhibits growth of the organism.
